pEC50, pIC50: −log10 of the molar value.
Columns and labels:
Trypanosoma cruzi [1] = assay: Antitrypanosomal activity against amastigote stage of Trypanosoma cruzi
Trypanosoma cruzi [2] = assay: Antitrypanosomal activity against trypomastigote stage of Trypanosoma cruzi Y infected in monkey LLC-MK2 cells after 24 hrs by Pizzi-Brener method; type: functional, organism-based; details: LLC-MK2, 24 h
In short: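 Trypomastigotes harvested from infected LLCMK2 culture supernatant, 1 × 10^7 cells/mL with compound (0.1-50 µM), 24 h at 37°C, 5% CO2. Viability by motility (Pizzi–Brener); EC50 by nonlinear regression.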

Trypanosoma cruzi [3] = assay: Antitrypanosomal activity against epimastigote stage of Trypanosoma cruzi Y after 96 hrs by hemocytometry; type: functional, organism-based
In short: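 Log-phase parasites (promastigotes 3-day, Warren's medium + 10% FBS, 25°C; epimastigotes 4-day, LIT + 10% FBS, 28°C) seeded at 1 × 10^6 cells/mL with compound (0.1-100 µM; DMSO ≤1%). Promastigotes read at 72 h, epimastigotes at 96 h, by hemocytometer counting. IC50 by nonlinear regression.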

[4] = Selectivity ratio of CC50 for monkey LLC-MK2 cells to EC50 for trypomastigote stage of Trypanosoma cruzi Y; type: ADME, cell-based; details: read-out: Ratio CC50/EC50
[5] = Selectivity ratio of CC50 for monkey LLC-MK2 cells to IC50 for epimastigote stage of epimastigote stage of Trypanosoma cruzi Y; type: ADME, cell-based; details: read-out: Ratio CC50/IC50
[6] = Selectivity ratio of CC50 for monkey LLC-MK2 cells to IC50 for epimastigote stage of epimastigote stage of Trypanosoma cruzi Y
Trypanosoma cruzi [7] = assay: Antitrypanosomal activity against amastigote stage of Trypanosoma cruzi Y infected in monkey LLC-MK2 cells after 96 hrs by Geimsa staining-based light microscopy; type: functional, organism-based; details: LLC-MK2, 96 h
In short: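 LLCMK2 monolayers (2.5 x 10^5 cells/mL, 24 h, 37 °C, 5% CO2) infected with trypomastigotes at 10 per host cell for 24 h, washed, treated with compound (0.1 to 50 μM) 96 h. Methanol-fixed, Giemsa-stained, 200 cells counted; survival index (% infected × amastigotes/cell); IC50 by nonlinear regression.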

[8] = Selectivity ratio of CC50 for BALB/c mouse peritoneal macrophages to IC50 for amastigote stage of Leishmania amazonensis WHOM/BR/75/JOSEFA
Leishmania amazonensis [9] = assay: Antileishmanial activity against amastigote stage of Leishmania amazonensis WHOM/BR/75/JOSEFA infected in BALB/c mouse peritoneal macrophages after 72 hrs by Geimsa staining-based light microscopy; type: functional, organism-based
[10] = Selectivity ratio of CC50 to IC50 for promastigote stage of Leishmania amazonensis WHOM/BR/75/JOSEFA; set-up: reference not given here
Leishmania amazonensis [11] = assay: Antileishmanial activity against promastigote stage of Leishmania amazonensis WHOM/BR/75/JOSEFA after 72 hrs by hemocytometry; type: functional, organism-based
Trypanosoma cruzi [12] = assay: Antitrypanosomal activity against trypomastigote stage of Trypanosoma cruzi Y infected in monkey LLC-MK2 cells after 96 hrs by Pizzi-Brener method; type: functional, organism-based
[13] = Selectivity ratio of CC50 for mouse J774A1 cells to IC50 for promastigote stage of Leishmania amazonensis WHOM/BR/75/JOSEFA; type: ADME, cell-based, J774.A1; details: read-out: Ratio CC50/IC50
[14] = Selectivity ratio of CC50 for monkey LLC-MK2 cells to IC50 for amastigote stage of Trypanosoma cruzi Y; type: ADME, cell-based; details: read-out: Ratio CC50/IC50

pIC50 (Trypanosoma cruzi [3])	pIC50 (Trypanosoma cruzi [7])	pIC50 (Leishmania amazonensis [9])	pIC50 (Leishmania amazonensis [11])	pEC50 (Trypanosoma cruzi [12])	SMILES	pIC50 (Trypanosoma cruzi [1])	pEC50 (Trypanosoma cruzi [2])	selectivity ratio [4]	selectivity ratio [5]	selectivity ratio [6]	Ratio CC50/IC50 [8]	selectivity ratio [10]	selectivity ratio [13]	selectivity ratio [14]
6.52	4.87	5.85	6.70	5.74	CS(=O)(=O)c1nc2ccc(Br)cc2nc1Cl			7	49.6	49.6	9.9	71.8	71.8	1.1
5.44	4.84	4.89	5.60	4.41	CCCCNc1nc2ccc(OC)cc2nc1S(C)(=O)=O			10	108	108	3.3	17.1	17.1	27.3
5.60	5.03	5.14	5.60	4.60	COc1ccc2nc(NC3CCCCC3)c([S+](C)[O-])nc2c1 (centres undefined)			7.1	72.8	72.8	2.8	8	8	19.5

SMILES	pIC50 (Trypanosoma cruzi [3])	pIC50 (Trypanosoma cruzi [7])	pIC50 (Leishmania amazonensis [9])	pIC50 (Leishmania amazonensis [11])	pEC50 (Trypanosoma cruzi [12])	pIC50 (Trypanosoma cruzi [1])	pEC50 (Trypanosoma cruzi [2])	selectivity ratio [4]	selectivity ratio [5]	selectivity ratio [6]	Ratio CC50/IC50 [8]	selectivity ratio [10]	selectivity ratio [13]	selectivity ratio [14]
O=C(Cn1ccnc1[N+](=O)[O-])NCc1ccccc1 [BENZNIDAZOLE]	5.09					4.58	5.47							

Source: ChEMBL document CHEMBL3396970, “Synthesis and biological evaluation of novel 2,3-disubstituted quinoxaline derivatives as antileishmanial and antitrypanosomal agents” (Eur J Med Chem, 2015)
